The values below come from ChEMBL document CHEMBL1909516, “Synthesis of 9-substituted 2,3,4,9-tetrahydro-1H-carbazole derivatives and evaluation of their anti-prion activity in TSE-infected cells” (Eur J Med Chem, 2011).

For series [1], the system named is GT1-7. The series can be described thus: Antiprion activity in human transmissible spongiform encephalopathies agent Fukuoka-1 prion infected mouse GT1-7 cells assessed as inhibition of proteinase K-resistant PrPres accumulation at […] after 3 days by Western blotting analysis. The format is cell-based. Summed up: (§1)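 GT1-7 mouse neuronal cells persistently infected with Fukuoka-1 agent, grown in DMEM with 10% FBS and penicillin G at 37 °C, 5% CO2. Seeded 3 × 10⁵ cells/well; 15 h later given compound diluted from 10 mM DMSO stock (control 0.1% DMSO). Lysate adjusted to 1 mg/mL protein, proteinase K 30 min 37 °C, pelleted, SDS-PAGE, anti-PrP M-20 Western blot. IC50 = 50% PrPres inhibition.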

Series [2] can be described thus: Antiprion activity in human transmissible spongiform encephalopathies agent Fukuoka-1 prion infected mouse GT1-7 cells assessed as inhibition of proteinase K-resistant PrPres accumulation after 3 days by Western blot analysis. In kind it is cell-based. The following applies: GT1-7, 72 h. The method, boiled down:
as §1

In series [3] the test system is GT1-7. The series can be described thus: Antiprion activity in human transmissible spongiform encephalopathies agent Fukuoka-1 prion infected in mouse GT1-7 cells assessed as inhibition of proteinase K-resistant PrPres accumulation at 5 uM after 3 days by Western blot analysis relative to control. The format is cell-based. The method, boiled down: as §1
A short description of series [4]: Cytotoxicity against human transmissible spongiform encephalopathies agent Fukuoka-1 prion infected mouse GT1-7 cells at 10 uM after 3 days. The format is cell-based. The following applies: gt1-7, 72 h.
The species entered for another series is Mus musculus. Kind of series: Antiprion activity in scrapie infected mouse ScN2a-3-Ch cells assessed as inhibition of proteinase K-resistant PrPres accumulation at 5 uM after 3 days by Western blot analysis relative to control. Summed up: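 Scrapie-infected ScN2a-3-Ch cells seeded at about 1 × 10⁵ cells/well and handled as in the GT1-7 assay. Compound diluted from 10 mM DMSO stock, with 0.1% DMSO control. Lysate protein adjusted to 1 mg/mL, then proteinase K digestion 30 min at 37 °C. Pellet analysed by Western blot for PrPres, expressed relative to control.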

For series [5], the system named is GT1-7. Kind of series: Ratio of compound IC50 over GJP14 IC50 for human transmissible spongiform encephalopathies agent Fukuoka-1 prion infected in mouse GT1-7 cells. In kind it is cell-based.
The subject of series [6] is GT1-7. The series can be described thus: Antiprion activity in human transmissible spongiform encephalopathies agent Fukuoka-1 prion infected mouse GT1-7 cells assessed as inhibition of PrPC expression at 5 uM after 3 days absence of proteinase K digestion. The format is cell-based. Summed up:
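GT1-7 cells persistently infected with Fukuoka-1 agent, seeded 3 × 10⁵ cells/well. Compound from 10 mM DMSO stock added 15 h after seeding (vehicle 0.1% DMSO). Lysates adjusted to 1 mg/mL total protein (BCA). Run without proteinase K digestion, so PrPC is read by Western blot with M-20 anti-PrP antibody.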

Activity calls are given as the source filed them. The rule behind the calls is not given here.

Take `OC(CNc1ccccc1)Cn1c2c(c3ccccc31)CCCC2` (centres undefined): the inhibition entry in the series with GT1-7 [1] is “inactive”. Still for that read-out and setting: the value for `OC(CNCc1cc(F)ccc1F)Cn1c2c(c3ccccc31)CCCC2` (centres undefined) was “Active”; that for `OC(CN1CCCCC1)Cn1ccc2ccccc21` (centres undefined) was “inactive”. As to `OC(CN1CCCCC1)Cn1ccc2c1CCCC2` (centres undefined), the inhibition result in the series with GT1-7 [1] was “inactive”.

For the compound `Cc1ccccc1CNCC(O)Cn1c2c(c3ccccc31)CCCC2` (centres undefined), in the series with GT1-7 [1], the inhibition result is “Active”. Take `OC(CN1CCOCC1)Cn1c2c(c3ccccc31)CCCC2` (centres undefined): the inhibition result in the series with GT1-7 [1] was “Active”.

For `O[C@H](CNCc1ccccc1F)Cn1c2c(c3ccccc31)CCCC2`, the IC50 in series [2] came out at 2230 nM. In the case of `COc1ccccc1CNCC(O)Cn1c2c(c3ccccc31)CCCC2` (centres undefined), in the series on GT1-7 [1], the inhibition result is “Active”. Same read-out and setting: the value for `OC(CNCc1cccc(F)c1)Cn1c2c(c3ccccc31)CCCC2` (centres undefined) was “Active”; that for `OC(CNCc1ccccc1Br)Cn1c2c(c3ccccc31)CCCC2` (centres undefined) was “Active”. On the same count and under the same terms, the value for `OC(CNCc1ccc(F)cc1)Cn1c2c(c3ccccc31)CCCC2` (centres undefined) was “Active”.

For `CC(C)(NCC(O)Cn1c2c(c3ccccc31)CCCC2)c1ccccc1` (centres undefined), the inhibition with GT1-7 [3] came to 34%. Also, the Activity result in series [4] is “Toxic”. On to `OC(CNCc1ccccc1)Cn1c2c(c3ccccc31)CCCC2` (centres undefined), for which the inhibition with GT1-7 [3] came out at 28%. Also, the inhibition entry in the series on GT1-7 [1] was “Active”. As to `COc1ccc(CNCC(O)Cn2c3c(c4ccccc42)CCCC3)cc1` (centres undefined), in the series with GT1-7 [3], the inhibition was determined as 23%. The Activity entry in series [4] is on record as “Toxic”. Turning to `Cc1ccc(CNCC(O)Cn2c3c(c4ccccc42)CCCC3)cc1` (centres undefined), the inhibition with GT1-7 [3] stood at 32%. Moreover, the Activity result in series [4] is recorded as “Toxic”. Consider `OC(CNCc1cccc2ccccc12)Cn1c2c(c3ccccc31)CCCC2` (centres undefined), for which the inhibition result in the series on GT1-7 [1] was “Active”. Same read-out and setting: the value for `OC(CNCc1cccnc1)Cn1c2c(c3ccccc31)CCCC2` (centres undefined) was “Active”; that for `OC(CN1CCCCC1)Cn1cccc1` (centres undefined) was “inactive”; that for `Cc1cccc(CNCC(O)Cn2c3c(c4ccccc42)CCCC3)c1` (centres undefined) was “Active”.

On to `OC(CNCc1ccncc1)Cn1c2c(c3ccccc31)CCCC2` (centres undefined), for which the inhibition result with GT1-7 [1] is “Active”.

Take `OC(CNCc1ccc(Cl)cc1)Cn1c2c(c3ccccc31)CCCC2` (centres undefined): the inhibition in the series on GT1-7 [3] turned out to be 18%. For the same compound, in series [4], the Activity result is listed as “Toxic”.

With `OC(CNC1CCCC1)Cn1c2c(c3ccccc31)CCCC2` (centres undefined), the inhibition result in the series on GT1-7 [1] is “Active”. Still for that read-out and setting: the value for `OC(CNCc1cccc(Cl)c1)Cn1c2c(c3ccccc31)CCCC2` (centres undefined) was “Active”; that for `c1ccc2c3c([nH]c2c1)CCCC3` was “inactive”; that for `CCCCNCC(O)Cn1c2c(c3ccccc31)CCCC2` (centres undefined) was “Active”. As to `OC(CNCc1ccccc1Cl)Cn1c2c(c3ccccc31)CCCC2` (centres undefined), the inhibition result with GT1-7 [1] is “Active”. Same read-out and setting: the value for `OC(CNCc1ccccn1)Cn1c2c(c3ccccc31)CCCC2` (centres undefined) was “Active”; that for `OC(CNCc1c(Cl)cccc1Cl)Cn1c2c(c3ccccc31)CCCC2` (centres undefined) was “Active”. For `OC(CNCc1ccc(Br)cc1)Cn1c2c(c3ccccc31)CCCC2` (centres undefined), in the series on GT1-7 [3], the inhibition stood at 25%. Further, the Activity result in series [4] was “Toxic”.

As for `OC(CNCc1ccc(C(F)(F)F)cc1)Cn1c2c(c3ccccc31)CCCC2` (centres undefined), the inhibition entry with GT1-7 [1] was “Active”. On the same count and under the same terms, the value for `OC(CN1CCCCC1)Cn1c2c(c3ccccc31)CCCC2` (centres undefined) was “Active”. Take `O[C@@H](CNCc1ccccc1F)Cn1c2c(c3ccccc31)CCCC2`: in the series filed under Mus musculus, the inhibition result is “Active”. The IC50 in series [2] stood at 1110 nM. Also, in the series with GT1-7 [5], the Ratio IC50 is 8. Further, in the series on GT1-7 [6], the inhibition entry was “inactive”.

As to `OC(CNCc1ccccc1C(F)(F)F)Cn1c2c(c3ccccc31)CCCC2` (centres undefined), the inhibition entry in the series on GT1-7 [1] was “Active”. Same read-out and setting: the value for `OC(CN1CCCCC1)Cn1c2ccccc2c2ccccc21` (centres undefined) was “Active”. Regarding `COc1cccc(CNCC(O)Cn2c3c(c4ccccc42)CCCC3)c1` (centres undefined), the inhibition with GT1-7 [3] was found to be 21%. In addition, the Activity result in series [4] is on record as “Toxic”. On to `OC(CNCc1c(F)cccc1F)Cn1c2c(c3ccccc31)CCCC2` (centres undefined), for which the inhibition result with GT1-7 [1] is “Active”. Same read-out and setting: the value for `OC(CNCc1ccc(F)cc1F)Cn1c2c(c3ccccc31)CCCC2` (centres undefined) was “Active”. For `Cc1ccc2c(c1)c1c(n2CC(O)CN2CCCCC2)C(=O)CCC1` (centres undefined), the IC50 in series [2] is 8540 nM. In the case of `OC(CNCc1ccccc1F)Cn1c2c(c3ccccc31)CCCC2` (centres undefined), the inhibition entry with GT1-7 [1] is “Active”. Take `O=C(CN1CCCC1)Nc1ccc(Cc2ccc(NC(=O)CN3CCCC3)cc2)cc1`: in the series on GT1-7 [3], the inhibition came out at 34%. For the same compound, in series [2], the IC50 is 1400 nM.

Take `OC(CNCc1cccc(Br)c1)Cn1c2c(c3ccccc31)CCCC2` (centres undefined): in the series with GT1-7 [1], the inhibition result is “Active”. As for `OC(CNCc1cccc(C(F)(F)F)c1)Cn1c2c(c3ccccc31)CCCC2` (centres undefined), in the series with GT1-7 [3], the inhibition was 40%. Moreover, in series [4], the Activity result is listed as “Toxic”.
